In ChEMBL document CHEMBL5724801, “EUbOPEN Chemogenomics Library - Multiplex” (2024):
Where “and” joins values, the source holds several entries; their conditions need not be identical. Equal entries are not always repeated.

Legend:
U2OS = test: Multiplex assay against U2OS; format: toxicity, cell-based; details: human
Summary of the method: (§1)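 Four dyes were applied at seeding to live cells: Hoechst33342, BioTracker Green Microtubule Cytoskeleton Dye, MitoTracker Red and Annexin V Alexa Fluor 680. Imaging after compound addition used a CQ1 microscope at 37°C and 5% CO2. CellPathfinder machine-learning gating then sorted cells into Hoechst high-intensity objects or normal cells, normal cells into healthy, pyknosed or fragmented nuclei, and pyknosed cells into mitotic or apoptotic, with tubulin, mitochondrial-mass and membrane-permeability phenotypes given as per cents of healthy-nucleus cells.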

HEK-293T = test: Multiplex assay against HEK293T; format: toxicity, cell-based; details: human; summary of the method: as §1
[1] = 24 h, 1 µM, compound concentration 1 uM
[2] = 24 h, 10 µM, compound concentration 10 uM
[3] = 48 h, 1 µM, compound concentration 1 uM
[4] = 48 h, 10 µM, compound concentration 10 uM
[5] = 12 h, 1 µM, compound concentration 1 uM
[6] = 12 h, 10 µM, compound concentration 10 uM

CCOC(=O)c1c(/C(C#N)=C\N)c2ccc(Cl)c(Cl)c2n1C
Population Tubulin-Different-Phenotype (%) (U2OS; [1]): 1.62% and 1.29%
Population Apoptotic (%) (U2OS; [2]): 49.09% and 33.33%
Population Fragmented Nuclei (%) (U2OS; [2]): 1.8% and 9.69%
Population Healthy Nuclei (%) (U2OS; [2]): 87.17% and 84.5%
Population Hoechst High Intensity Objects (%) (U2OS; [2]): 0%
Population Membrane Permeable-Phenotype (%) (U2OS; [2]): 0.46% and 1.38%
Population Mitochondria Different-Phenotype (%) (U2OS; [2]): 0% and 1.38%
Population Mitotic Cells (%) (U2OS; [2]): 50.91% and 66.67%
Population Normal (%) (U2OS; [2]): 100%
Population Pyknosed Nuclei (%) (U2OS; [2]): 11.02% and 5.81%
Population Tubulin-Different-Phenotype (%) (U2OS; [2]): 0.92% and 0.46%
Total Cell Count (U2OS; [2]): 499 and 258
Population Apoptotic (%) (U2OS; [3]): 46.46% and 70.83%
Population Fragmented Nuclei (%) (U2OS; [3]): 2.55% and 2.93%
Population Healthy Nuclei (%) (U2OS; [3]): 88.73% and 89.25%
Population Hoechst High Intensity Objects (%) (U2OS; [3]): 0%
Population Membrane Permeable-Phenotype (%) (U2OS; [3]): 0.6% and 3.28%
Population Mitochondria Different-Phenotype (%) (U2OS; [3]): 0% and 2.55%
Population Mitotic Cells (%) (U2OS; [3]): 53.54% and 29.17%
Population Normal (%) (U2OS; [3]): 100%
Population Pyknosed Nuclei (%) (U2OS; [3]): 8.71% and 7.82%
Population Tubulin-Different-Phenotype (%) (U2OS; [3]): 0.4% and 1.82%
Population Apoptotic (%) (U2OS; [4]): 37.84% and 47.83%
Population Fragmented Nuclei (%) (U2OS; [4]): 3.52% and 4.86%
Population Healthy Nuclei (%) (U2OS; [4]): 85.01% and 83.38%
Population Hoechst High Intensity Objects (%) (U2OS; [4]): 0%
Population Membrane Permeable-Phenotype (%) (U2OS; [4]): 1.09% and 0.92%
Population Mitochondria Different-Phenotype (%) (U2OS; [4]): 0% and 1.84%
Population Mitotic Cells (%) (U2OS; [4]): 62.16% and 52.17%
Population Normal (%) (U2OS; [4]): 100%
Population Pyknosed Nuclei (%) (U2OS; [4]): 11.48% and 11.76%
Population Tubulin-Different-Phenotype (%) (U2OS; [4]): 1.09% and 0%
Total Cell Count (U2OS; [4]): 967 and 391
Population Apoptotic (%) (HEK-293T; [5]): 10.92% and 11.11%
Population Fragmented Nuclei (%) (HEK-293T; [5]): 1.47% and 6.57%
Population Healthy Nuclei (%) (HEK-293T; [5]): 63.42% and 21.17%
Population Hoechst High Intensity Objects (%) (HEK-293T; [5]): 0.59% and 0%
Population Membrane Permeable-Phenotype (%) (HEK-293T; [5]): 0.47% and 0%
Population Mitochondria Different-Phenotype (%) (HEK-293T; [5]): 35.81% and 27.59%
Population Mitotic Cells (%) (HEK-293T; [5]): 89.08% and 88.89%
Population Normal (%) (HEK-293T; [5]): 99.41% and 100%
Population Pyknosed Nuclei (%) (HEK-293T; [5]): 35.1% and 72.26%
Total Cell Count (HEK-293T; [5]): 341 and 137
Population Apoptotic (%) (HEK-293T; [6]): 10.34% and 8.77%
Population Fragmented Nuclei (%) (HEK-293T; [6]): 2.88% and 1.83%
Population Healthy Nuclei (%) (HEK-293T; [6]): 59.94% and 28.66%
Population Hoechst High Intensity Objects (%) (HEK-293T; [6]): 0.64% and 0%
Population Membrane Permeable-Phenotype (%) (HEK-293T; [6]): 0.53% and 0%
Population Mitochondria Different-Phenotype (%) (HEK-293T; [6]): 26.74% and 19.15%
Population Mitotic Cells (%) (HEK-293T; [6]): 89.66% and 91.23%
Population Normal (%) (HEK-293T; [6]): 99.36% and 100%
Population Pyknosed Nuclei (%) (HEK-293T; [6]): 37.18% and 69.51%
Total Cell Count (HEK-293T; [6]): 314 and 164
Population Apoptotic (%) (HEK-293T; [1]): 15.32% and 13.98%
Population Fragmented Nuclei (%) (HEK-293T; [1]): 1.11% and 3.87%
Population Healthy Nuclei (%) (HEK-293T; [1]): 78.41% and 36.13%
Population Hoechst High Intensity Objects (%) (HEK-293T; [1]): 0.18% and 0%
Population Membrane Permeable-Phenotype (%) (HEK-293T; [1]): 1.18% and 0%
Population Mitochondria Different-Phenotype (%) (HEK-293T; [1]): 15.29% and 16.07%
Population Mitotic Cells (%) (HEK-293T; [1]): 84.68% and 86.02%
Population Normal (%) (HEK-293T; [1]): 99.82% and 100%
Population Pyknosed Nuclei (%) (HEK-293T; [1]): 20.48% and 60%
Population Tubulin-Different-Phenotype (%) (HEK-293T; [1]): 5.88% and 5.36%
Population Apoptotic (%) (HEK-293T; [2]): 10.47% and 16.46%
Population Fragmented Nuclei (%) (HEK-293T; [2]): 1.69% and 1.2%
Population Healthy Nuclei (%) (HEK-293T; [2]): 80.17% and 51.2%
Population Hoechst High Intensity Objects (%) (HEK-293T; [2]): 0%
Population Membrane Permeable-Phenotype (%) (HEK-293T; [2]): 1.05% and 1.18%
Population Mitochondria Different-Phenotype (%) (HEK-293T; [2]): 14.21% and 7.06%
Population Mitotic Cells (%) (HEK-293T; [2]): 89.53% and 83.54%
Population Normal (%) (HEK-293T; [2]): 100%
Population Pyknosed Nuclei (%) (HEK-293T; [2]): 18.14% and 47.59%
Population Tubulin-Different-Phenotype (%) (HEK-293T; [2]): 7.11% and 4.71%
Total Cell Count (HEK-293T; [2]): 474 and 166
Population Apoptotic (%) (HEK-293T; [3]): 7.43% and 15.94%
Population Fragmented Nuclei (%) (HEK-293T; [3]): 4.65% and 2.55%
Population Healthy Nuclei (%) (HEK-293T; [3]): 86.28% and 72.26%
Population Hoechst High Intensity Objects (%) (HEK-293T; [3]): 0%
Population Membrane Permeable-Phenotype (%) (HEK-293T; [3]): 4.76% and 3.03%
Population Mitochondria Different-Phenotype (%) (HEK-293T; [3]): 8.8% and 13.13%
Population Mitotic Cells (%) (HEK-293T; [3]): 92.57% and 84.06%
Population Normal (%) (HEK-293T; [3]): 100%
Population Pyknosed Nuclei (%) (HEK-293T; [3]): 9.06% and 25.18%
Population Apoptotic (%) (HEK-293T; [4]): 9.24% and 19.3%
Population Fragmented Nuclei (%) (HEK-293T; [4]): 4.82% and 1.55%
Population Healthy Nuclei (%) (HEK-293T; [4]): 85.93% and 80.75%
Population Hoechst High Intensity Objects (%) (HEK-293T; [4]): 0% and 0.92%
Population Membrane Permeable-Phenotype (%) (HEK-293T; [4]): 5.88% and 2.31%
Population Mitochondria Different-Phenotype (%) (HEK-293T; [4]): 11.04% and 11.15%
Population Mitotic Cells (%) (HEK-293T; [4]): 90.76% and 80.7%
Population Normal (%) (HEK-293T; [4]): 100% and 99.08%
Population Pyknosed Nuclei (%) (HEK-293T; [4]): 9.25% and 17.7%
